# Screening data deposited in PubChem BioAssay by several laboratories.
# Only some compounds are listed: those with a hit (about 2.2% of all), similar ones and a draw of the others.
# GLD-1 TGE inh – GLD-1/TGE RNA complex disruptors, primary screen, biochemical, fluorescence polarization; Female germline-specific tumor suppressor gld-1 (Caenorhabditis elegans), Q17339; purified GLD-1 + fluorescein TGE RNA; inhibition, % at 5.96 µM; 320,000 tested, 0.44% active; AID 2280, 2010;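 active = percent inhibition above a per-plate cutoff, the plate mean of test compounds plus 3 SD, cut at about 30% in these data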;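 note: 0% = DMSO wells with GLD-1 and probe and 100% = wells lacking GLD-1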
# IMP-1 inhibitor – IMP-1 metallo-beta-lactamase inhibitors, primary screen, biochemical, epi-absorbance readout, Pseudomonas aeruginosa enzyme | purified IMP-1, nitrocefin hydrolysis, epi-absorbance fluorescence | inhibition, % at 5.6 µM | 290,000 tested, 0.45% active | AID 1556, 2009;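 active = inhibition above the mean plus 3 SD of all compounds in the same screening run, cut at about 4.5% in these data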;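 note: 0% = IMP-1 with DMSO and 100% = DMSO wells lacking enzyme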
#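 System: Purified recombinant IMP-1 metallo-beta-lactamase enzyme | Measured by: Fluorescence quenching readout, ex 480/em 530 nm | Replication: Singlicate | Incubation: 15 min preincubation plus 25 min reaction at 25 °C | Evaluation: Percent inhibition from optical density relative to buffer-blank wells | Benchmarks: DMSO with and without IMP-1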
# EBV gp42 block – Epstein-Barr virus gp42 inhibitors, primary screen, biochemical, uHTS, fluorescence polarization; Fluorescence polarization binding assay, mP read-out; inhibition, % (tested at 21.74 µM); 220,000 tested, 0.42% active; in the data active = inhibition above about 50%
# Target sequence (Q1HVG2 whole entry, looked up): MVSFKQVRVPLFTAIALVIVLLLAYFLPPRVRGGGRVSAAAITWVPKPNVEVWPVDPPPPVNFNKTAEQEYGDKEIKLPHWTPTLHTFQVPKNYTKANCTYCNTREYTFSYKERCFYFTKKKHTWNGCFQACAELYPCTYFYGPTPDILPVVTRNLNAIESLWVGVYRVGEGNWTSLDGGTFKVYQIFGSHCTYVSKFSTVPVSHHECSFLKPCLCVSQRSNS
# MEX-5 binding – MEX-5 zinc finger RNA-binding disruptors – biochemical, C. elegans, fluorescence polarization, MLPCN library, primary screen; Zinc finger protein mex-5 (Caenorhabditis elegans), Q9XUB2; MEX-5/FITC-TCR2 RNA binding; stronger effect = lower value; 300,000 tested, 0.38% active; AID 1832, 2009; activity score (negative = inhibition of binding), % at 10 µM;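 active = inhibition past about -25% in most replicates, and total fluorescence under double the plate's negative control median, limit read from the data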;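 note: 0% = DMSO and -100% = 5 µM competing unlabeled TCR2 RNA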
# VIM-2 inhibitor – VIM-2 metallo-beta-lactamase inhibitors, primary screen, biochemical, epi-absorbance readout, Pseudomonas aeruginosa enzyme. purified VIM-2, nitrocefin hydrolysis, epi-absorbance fluorescence. AID 1527, 2009. inhibition, % at 5.6 µM. 290,000 tested, 0.89% active;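 active = inhibition above the mean of all tested compounds plus 3 SD, cutoff set per screening run, cut at about 7.5% in these data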;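 note: red hydrolysis product quenches plate fluorescence so inhibitors raise well fluorescence; 0% = enzyme with DMSO and 100% = DMSO without enzyme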
# Bcl-xL primary – inhibitors of human Bcl-xL, primary screen, biochemical, fluorescence polarization, HTS. Bcl-2-like protein 1 (Homo sapiens), Q07817. GST-Bcl-xL / FITC-Bim BH3 peptide fluorescence polarization. inhibition, % at 10.9 µM. 320,000 tested, 0.7% active. AID 2129, 2009;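 active = inhibition above the mean of all tested compounds plus 3 SD, cutoff set per campaign, cut at about 30% in these data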;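 note: 0% = DMSO wells and 100% = unlabeled Bim-BH3 peptide competitor; inhibitors lower millipolarization by displacing the labeled peptide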
# Target sequence (Q07817 whole entry, looked up): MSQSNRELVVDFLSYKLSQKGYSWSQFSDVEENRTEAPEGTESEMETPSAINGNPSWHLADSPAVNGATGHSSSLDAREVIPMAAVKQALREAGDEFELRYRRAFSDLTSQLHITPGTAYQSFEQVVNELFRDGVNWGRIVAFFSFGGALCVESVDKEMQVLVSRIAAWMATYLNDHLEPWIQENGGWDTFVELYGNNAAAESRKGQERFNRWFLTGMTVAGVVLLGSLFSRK
# Active calls of the source: *; ? = inconclusive; . = not tested or not shown; + = active, no number; ! = repeats disagree.
SMILES,GLD-1 TGE inh,IMP-1 inhibitor,EBV gp42 block,MEX-5 binding,VIM-2 inhibitor,Bcl-xL primary
Cn1c(C(=O)N2CCN(C(=O)c3ccco3)CC2)cc2c(=O)n(C)c3ccccc3c21,6,-2,-13,0,11*,4
Nc1cccc(-n2cccc2)c1,7,-2,7,0,-2,7
COC(=O)C1=C(C(=O)OC)C(c2ccccc2O)c2sc(=O)[nH]c2S1 (stereo not drawn),3,-1,-1,.,-1,33*
COc1ccc(-c2nc3ccccc3nc2-c2ccccc2)cc1,-10,1,-23,-2,1,2
Oc1ccc(/C=N/n2c(-c3ccccc3)n[nH]c2=S)cc1,-4,0,.,-1,9.2*,-14
O=C(COc1ccc([N+](=O)[O-])cc1)NN=C1CCCC1,3,-2,-1,-2,-4,3
CCN1CCN(c2ccc(NC(=O)c3ccc4c(c3)[nH]c(=O)n4Cc3ccc(F)cc3)cc2)CC1,-7,-2,-13,-2,9.2*,7
CCC(=O)c1ccc(OCC(=O)OCC(=O)NC2CCCCCCC2)cc1,1,-1,.,1,-1,-1
CC(=O)[C@@H]1[C@@H]2C(=O)N(Cc3ccccc3)C(=O)[C@@H]2C2c3ccccc3C=CN21 (stereo partly drawn),39*,-2,40,-8,-1,46*
C=CCn1c2ccccc2c2nnc(SCC(N)=O)nc21,-3,-2,.,-1,8.9*,7
Cc1ccc(S(=O)(=O)N2CCCN(C)c3nc4ccccc4nc32)cc1,18,.,.,.,.,38*
CCOCCCn1c(=NC(=O)c2cccs2)c(C#N)cc2c(=O)n3ccccc3nc21,55*,1,36,?,3,91*
O=c1[nH]c(Cc2cccc(C(F)(F)F)c2)nc2ccccc12,-2,-3,.,-2,-4,3
COc1ccc(C(=O)N2C(=O)c3ccc(N)cc3C2=O)cc1,1,7.7*,-3,1,0,1
CC1CCCN(C(=O)NC2CC(=O)N(c3ccc4c(c3)OCCO4)C2)C1 (stereo not drawn),5,.,.,-2,.,6
CCN1CCCC1CN(Cc1cc2ccc(C)cc2[nH]c1=O)C(=S)Nc1ccc(F)cc1 (stereo not drawn),-1,0,-15,-2,10*,7
Cc1nn(C(C)C(=O)N/N=C/c2ccc(N(C)C)cc2)c(C)c1[N+](=O)[O-] (stereo not drawn),-6,-6,-16,4,-5,-1
CCOc1ccc(/C=C2/SC(=O)NC2=S)cc1,67*,-2,7,-2,-2,48*
COc1ccc(N2C(=O)[C@@H]3[C@H](C2=O)[C@H]2c4ccccc4C=CN2[C@@H]3C(=O)Nc2ccccc2)cc1,-12,42*,-13,.,1,-33
CCOc1ccccc1NC(=O)CCCNC(=O)c1ccc(Cl)cc1,4,1,.,0,0,-14
Cc1ccccc1OCC(=O)OCC(=O)c1c[nH]c2ccccc12,5,.,.,.,.,-12
Cc1ccc(C)c(S(=O)(=O)NC(C)C(=O)NCc2ccccn2)c1 (stereo not drawn),7,-1,.,0,-1,-5
CCOc1ccc(/C=C/C(=O)N(CC)CC(=O)Nc2ccc3c(c2)OCCO3)cc1OCC,-2,-3,.,-1,-3,5
CSCC[C@H](NC(=O)[C@@H]1Cc2ccccc2CN1)C(=O)Nc1ccc2c(c1)OCO2,3,-3,.,-3,-4,10
COc1ccc(/C=c2\s/c(=C/C(=O)c3ccc(C)cc3)[nH]c2=O)c(OC)c1,-36,-1,12,-18,3,103*
SMILES,GLD-1 TGE inh,IMP-1 inhibitor,EBV gp42 block,MEX-5 binding,VIM-2 inhibitor,Bcl-xL primary
CN(CCc1ccccc1)C(=O)c1ccc(NC(=O)Cc2ccc([N+](=O)[O-])cc2)cc1,2,.,.,.,.,.
N#CC1=C(N)Oc2n[nH]c(-c3cccs3)c2C1c1cccs1 (stereo not drawn),8,3,2,1,8.2*,8
CC1CC(=O)c2c(cc3c(-c4c(O)cc(O)c5c(O)c6c(cc45)OC(C)CC6=O)c(O)cc(O)c3c2O)O1 (stereo not drawn),5,-1,4,-35*,-3,44*
COc1ccc(Cl)cc1NC(=O)C/C(C)=N/NC(=O)C(=O)NCc1ccccc1,8,-5,.,-2,-4,2
CSc1ccc(/C=C2\C(=N)N3N=C(CC(=O)N4CCOCC4)SC3=NC2=O)cc1,4,-3,.,1,-3,8
N=C1C(c2nc(-c3ccc(Cl)cc3)cs2)=C(O)CN1CCCN1CCOCC1,9,-3,-12,-3,14*,2
COC(=O)c1cccc(Nc2c3c(nc4ccccc24)CCC3)c1,.,-3,.,0,8.1*,.
COc1ccc(Nc2ncc3c(n2)CC(c2ccc(C)cc2)CC3=O)cc1 (stereo not drawn),3,-2,-16,-2,-4,6
O=C(NNS(=O)(=O)c1ccccc1)Nc1ccc(F)cc1,0,-2,.,0,-1,1
CCCCN(Cc1ccco1)C(=O)c1cc2c(=O)[nH]c3ccc(C)cc3c2s1,3,-4,8,3,7,-7
COc1ccc(C2c3ccc(O)cc3Oc3ncn(Cc4ccco4)c(=N)c32)cc1OC (stereo not drawn),4,-2,-4,-29*,-3,19
O=C(NC1CCCCCC1)C1CCCN(S(=O)(=O)c2cccs2)C1 (stereo not drawn),6,-2,0,2,0,2
COC(=O)c1cc(C(=O)c2ccc(Cl)cc2)n2c(=O)/c(=C\N(C)C)sc12,4,-2,62*,.,1,0
CC(=O)c1ccc(N2C(=O)C3C(C2=O)C(C(=O)c2ccc(Cl)cc2)N2CCCC32)cc1 (stereo not drawn),.,-3,89*,.,-7,.
CCc1cc[n+](-c2nc([O-])sc2C=O)cc1,99*,-2,87*,-50*,0,122*
N#CC1(NC(=O)COC(=O)c2cc(O)c3ccccc3c2O)CCCCC1,10,.,.,-5,.,31*
C=CCN1C(=O)/C(=C/c2ccc(N(C)C)cc2)S/C1=N\c1nnc(CC)s1,.,-3,53*,-10,2,.
CN(Cc1ccccc1)C(=O)CCCn1c(=O)c2cccn2c2cccnc21,2,-3,.,2,0,4
N#CC1=C(N)C(C#N)(C#N)C2(CCC3(CC2)OCCO3)C2CC3(CC=C12)OCCO3 (stereo not drawn),10,-2,-4,-1,-3,12
O=c1[nH]c(Nc2ccccc2)cc2cc(Br)ccc12,3,.,.,1,.,12
O=C1c2cccnc2C(=O)N1Cc1ccc(S(=O)(=O)N2CCN(c3ccc(Cl)cc3)CC2)cc1,3,2,.,2,8.5*,2
